STAT3 act – increases IL-6 driven STAT3 reporter signal; activation (% of control), % at 5.6 µM; actives 0.91% (n = 190,000); U3A cells, IL-6 STAT3-luciferase reporter, luminescence; 100% = signal with IL-6 EC80 alone;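 active = activation above the screen-wide mean of compound activation plus 3 SD, cut at about 130% in these data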;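 note: 0% = background luminescence of wells with medium and substrate only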
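System – human U3A cells carrying STAT3-luciferase construct · Probe or stimulus – Interleukin-6, 33 ng/mL · Schedule – compound 1 h, then IL-6 6 h at 37 °C · Signal – luminescence from STAT3-driven luciferase reporter · Evaluation – percent of IL-6-only median luminescence · Benchmarks – IL-6-only high control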
STAT1 blocker – reduces IFN-gamma driven STAT1 reporter signal. NIH 3T3 STAT1-luciferase reporter, luminescence. inhibition, % at 5.5 µM. actives 0.35% (n = 200,000). AID 920;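 active = inhibition above a set limit, the mean inhibition across all tested compounds plus 3 SD, cut at about 34% in these data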;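 note: 0% = IFN-gamma with DMSO and 100% = IFN-gamma with 300 µM nifuroxazide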
HSP90 inh – blocks HSP90-mediated luciferase refolding in reticulocyte lysate. actives 0.91% (n = 290,000). Rabbit reticulocyte lysate, luciferase refolding luminescence, 3 h. inhibition, % at 5.6 µM;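 active = inhibition above the screen-wide mean plus 3 SD, computed separately per campaign, cut at about 16% in these data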;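 note: 0% = DMSO wells and 100% = 60 µM geldanamycin wells; inhibitors lower the luminescence because luciferase stays unfolded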
PPC-1+TRAIL kill – kills PPC-1 cancer cells in the presence of TRAIL | PPC-1 cells + TRAIL, ATPLite viability luminescence | cell killing (% activity), % at 4 µM or 5 µM | actives 0.41% (n = 220,000);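 active = cell killing above 50% in the first pass at 4 µM, then a duplicate retest at 5 µM averaging 50% or more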;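 note: plate controls were cells with TRAIL plus DMSO for no effect and medium-only wells lacking cells for full effect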
C8 TRAIL sens – sensitizes caspase-8 expressing cells to TRAIL | NB7+C8 cells + TRAIL, ATPlite viability luminescence | inhibition (viability loss, TRAIL sensitization), % at 10 µM | actives 1% (n = 360,000);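 active = compounds causing at least 50% loss of cell viability in the single-dose screen, relative to plate controls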
STAT3 inh – STAT3 signaling inhibition | U3A cells, IL-6 STAT3-luciferase reporter, luminescence; host cell line lacks STAT1 | inhibition, % at 5.5 µM | actives 0.89% (n = 190,000) | AID 862;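 active = inhibition above the mean inhibition across all screened compounds plus 3 SD, cut at about 44% in these data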;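 note: 0% = DMSO only wells and 100% = 100 µM nifuroxazide control wells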
HSP90 confirm – HSP90 inhibition, confirmation assay; shares compounds with HSP90 inh; rabbit reticulocyte lysate, luciferase refolding luminescence, 3 h; inhibition, % at 5.9 µM; actives 64% (n = 2,300); in the data active = inhibition above about 18%;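 note: 0% = vehicle wells and 100% = reference inhibitor wells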
luciferase ctr – counter-screen for HSP90 inhibitors: inhibitors of firefly luciferase; shares compounds with HSP90 inh; purified native firefly luciferase, luminescence; inhibition, % at 5.9 µM; actives 48% (n = 2,300); AID 1847;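 active = inhibition above the mean inhibition of all tested sample wells plus 3 SD, cut at about 10% in these data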;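 note: 0% = DMSO with luciferase and 100% = wells lacking luciferase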
Target sequence (P08659 whole entry, looked up): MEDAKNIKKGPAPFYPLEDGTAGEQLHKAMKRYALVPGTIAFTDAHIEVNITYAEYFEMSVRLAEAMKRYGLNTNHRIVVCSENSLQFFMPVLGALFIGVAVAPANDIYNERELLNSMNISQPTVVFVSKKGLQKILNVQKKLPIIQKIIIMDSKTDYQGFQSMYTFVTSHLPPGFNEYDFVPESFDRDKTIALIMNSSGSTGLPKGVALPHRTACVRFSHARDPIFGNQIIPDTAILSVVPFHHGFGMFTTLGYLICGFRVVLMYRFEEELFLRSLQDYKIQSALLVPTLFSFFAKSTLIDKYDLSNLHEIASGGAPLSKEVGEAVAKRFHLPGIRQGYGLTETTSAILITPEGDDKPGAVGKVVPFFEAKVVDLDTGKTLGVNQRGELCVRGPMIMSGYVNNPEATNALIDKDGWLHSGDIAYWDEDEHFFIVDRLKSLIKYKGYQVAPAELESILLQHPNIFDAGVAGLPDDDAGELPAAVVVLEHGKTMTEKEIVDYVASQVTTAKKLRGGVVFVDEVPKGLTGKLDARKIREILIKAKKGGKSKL
Starred values were filed as active, the others as inactive; . = not tested or not shown. The list is not random: actives were taken first. Their share in the collection is about 2.3%.

SMILES | STAT3 act | STAT1 blocker | HSP90 inh | PPC-1+TRAIL kill | C8 TRAIL sens | STAT3 inh | HSP90 confirm | luciferase ctr
CCOc1ccccc1N1CCN(C(=O)c2ccccc2)CC1 | 92 | 10 | 0 | 25 | -7 | 12 | . | .
S=C(NCCc1ccccn1)NC1CCCCC1 | 111 | -31 | 23* | 1 | 7 | -10 | 1 | -11
Cc1cc2cc(CNC(=S)NCc3ccccc3)ccc2n1C | 100 | 2 | 1 | 18 | -10 | 6 | . | .
Cc1ccc(C(=O)Nc2ccc3c(c2)OCCO3)c(Cl)c1 | . | . | 59* | . | 83* | . | 75* | 68*
COc1ccc(/C=N/Nc2ccc(C(=O)O)cc2)c(OC)c1OC | . | . | -1 | . | -1 | . | . | .
Cc1ccc(/C=N/Nc2cn[nH]c(=O)n2)o1 | 101 | -6 | 5 | 6 | -11 | 2 | . | .
CCOC(=O)C(C(=O)NCCCN1CCOCC1)C1CCCCC1 (centres undefined) | 107 | 0 | 4 | 18 | -11 | -7 | . | .
Cn1c(N)c(C(=O)N/N=C/c2ccccc2)sc1=S | . | . | 7 | 16 | 15 | . | . | .
Cc1ccc(NC(=O)Nc2ccc3c(c2)nc(C)n3C)cc1 | 75 | -37 | 7 | 24 | 47 | 37 | . | .
CCOC(=O)c1[nH]c2cc(OC)c(OC)cc2c1NC(=O)CN1CCN(C)CC1 | 107 | 5 | 5 | -6 | . | -6 | . | .
COc1ccc(-c2cc3c(=O)n(CC(=O)NCCCN4CCC(Cc5ccccc5)CC4)ncn3n2)cc1 | . | . | 55* | . | 83* | . | 60* | 7
Cc1noc(C)c1-c1ccc(C(=O)Nc2ccccc2)c2occc12 | . | . | . | . | 21 | . | . | .
COc1cc(OC)c(NC2=CC(=O)C(=O)c3ccccc32)cc1Cl | . | . | 44* | . | 96* | . | 34* | -6
CCN1C(=O)[C@H]2[C@H]3CN=C(SC)N3[C@@](CC)(C(=O)OC)[C@H]2C1=O | . | . | . | . | 5 | . | . | .
CCOC(=O)c1sc(NC(=O)c2ccc(OC)cc2)nc1C | 90 | -6 | 18* | 6 | 9 | 17 | 28* | -6
N#CCCSc1ncnc2c1oc1ccccc12 | 89 | -9 | 26* | -6 | -1 | 17 | -11 | -20
O=C(Nc1ccc2ccccc2n1)Nc1ccccc1F | . | . | 4 | . | 10 | . | . | .
C=CCc1ccc(OCc2ccc(C(=O)OC)o2)c(OC)c1 | 100 | -27 | 25* | 25 | 8 | 3 | 55* | -23
CC1CCN(c2ccc(-c3cccc(NC(=O)C(F)(F)F)c3)nn2)CC1 | . | . | 19* | . | 97* | . | 56* | -18
CN(C)CC(C)(C)CNC(C(=O)Nc1ccc(Cl)cc1C(F)(F)F)c1ccccc1 (centres undefined) | 92 | 5 | 3 | 21 | 10 | 12 | . | .
O=C(Nc1cccc(C(=O)O)c1)Nc1ccccc1Cl | 29 | 79* | 77* | 13 | 21 | 89* | 74* | 71*
COc1ccc(NC(=S)NNc2ccc(C(=O)O)cc2)cc1 | . | . | 21* | . | 19 | . | 42* | 38*
N#Cc1cc2cc3c(cc2nc1SCC(=O)N1CCOCC1)OCCO3 | . | . | 21* | . | 4 | . | 17* | -3
CCCN(CCC)c1ccc(/C=C/c2ccc3cc(OCC)ccc3n2)cc1 | . | . | 5 | 15 | 4 | . | . | .
Cc1ccc(Cl)cc1Nc1nc(-c2sc(NC(=O)c3cccc(Cl)c3)nc2C)cs1 | 98 | -17 | 65* | 13 | . | 4 | 44* | -20
Cc1ccsc1/C=N/N=C1\C(=O)Nc2ccccc21 | 100 | -21 | 0 | 16 | -8 | 2 | . | .
CCc1ccc(S(=O)(=O)Nc2ccc(Br)cn2)cc1 | . | . | -3 | . | 12 | . | . | .
O=C(O)C(=Cc1cccc([N+](=O)[O-])c1)c1ccccc1 | . | . | . | . | -4 | . | . | .
Cc1ccc2oc(=O)c(/C=C(\O)c3cccs3)nc2c1 | . | . | 18* | 16 | -7 | . | 42* | -16

Screening results from PubChem.
